The values below come from ChEMBL document CHEMBL4118021, “Studies of TAK1-centered polypharmacology with novel covalent TAK1 inhibitors” (Bioorg Med Chem, 2017).

In general, inhibition refers to the change of the read-out against control, counted positive when it falls.

For data set [1], the target named is STE20-like serine/threonine-protein kinase SLK (Homo sapiens) (UniProt Q9H2G2). The data set can be described thus: Inhibition of SLK in human SKCO1 cells at 1 uM after 4 hrs using biotin labeled DLKAGNILFTLDGDIK probe by mass-spectrometric analysis relative to control.
Data set [2] concerns the target T1, Calcium/calmodulin-dependent protein kinase type IV (Homo sapiens) (UniProt Q16566).
T1 sequence (whole entry): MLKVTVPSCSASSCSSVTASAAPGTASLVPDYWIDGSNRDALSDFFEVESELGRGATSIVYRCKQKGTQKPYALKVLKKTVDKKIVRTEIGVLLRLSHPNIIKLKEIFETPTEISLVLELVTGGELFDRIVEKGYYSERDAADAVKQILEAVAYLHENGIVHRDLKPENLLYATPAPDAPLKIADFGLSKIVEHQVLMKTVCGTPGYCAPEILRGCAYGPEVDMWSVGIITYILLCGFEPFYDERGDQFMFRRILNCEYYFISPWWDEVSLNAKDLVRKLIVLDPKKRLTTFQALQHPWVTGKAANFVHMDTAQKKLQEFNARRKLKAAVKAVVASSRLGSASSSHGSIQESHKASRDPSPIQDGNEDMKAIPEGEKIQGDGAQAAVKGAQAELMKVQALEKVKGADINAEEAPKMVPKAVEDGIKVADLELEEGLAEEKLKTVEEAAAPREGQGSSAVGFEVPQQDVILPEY
Briefly: Inhibition of CaMK4 in human SKCO1 cells at 1 uM after 4 hrs using biotin labeled DLKPENLLYATPAPDAPLK probe by mass-spectrometric analysis relative to control. The data set is classed as cell-based.

Data set [3] addresses Ribosomal protein S6 kinase alpha-1 (Homo sapiens) (UniProt Q15418). The data set can be described thus: Inhibition of RSK1 domain1 in human SKCO1 cells at 1 uM after 4 hrs using biotin labeled DLKPENILLDEEGHIK probe by mass-spectrometric analysis relative to control. The class given is cell-based. The following applies: pooled result: one value given for 3 cell lines, strains, targets or settings. In short, it runs like this: (§1)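 Live SK-CO-1 cells exposed to compound at 1 μM or DMSO for 4 h (KiNativ). Lysates then labeled with lysine-reactive ATP/ADP-biotin probe, and probe-labeled kinase peptides quantified by mass spectrometry. Percent inhibition of probe-dependent recovery calculated relative to DMSO-treated cells.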

In data set [4] the target is Interleukin-1 receptor-associated kinase 1 (Homo sapiens) (UniProt P51617). The data set can be described thus: Inhibition of IRAK1 in human SKCO1 cells at 1 uM after 4 hrs using biotin labeled AIQFLHQDSPSLIHGDIKSSNVLLDER probe by mass-spectrometric analysis relative to control. The class given is cell-based.
In data set [5] the target is DNA-dependent protein kinase catalytic subunit (Homo sapiens) (UniProt P78527). The data set can be described thus: Inhibition of DNAPK in human SKCO1 cells at 1 uM after 4 hrs using biotin labeled EHPFLVKGGEDLR probe by mass-spectrometric analysis relative to control. The class given is cell-based.
DNA-dependent protein kinase catalytic subunit (Homo sapiens), sequence (P78527 whole entry): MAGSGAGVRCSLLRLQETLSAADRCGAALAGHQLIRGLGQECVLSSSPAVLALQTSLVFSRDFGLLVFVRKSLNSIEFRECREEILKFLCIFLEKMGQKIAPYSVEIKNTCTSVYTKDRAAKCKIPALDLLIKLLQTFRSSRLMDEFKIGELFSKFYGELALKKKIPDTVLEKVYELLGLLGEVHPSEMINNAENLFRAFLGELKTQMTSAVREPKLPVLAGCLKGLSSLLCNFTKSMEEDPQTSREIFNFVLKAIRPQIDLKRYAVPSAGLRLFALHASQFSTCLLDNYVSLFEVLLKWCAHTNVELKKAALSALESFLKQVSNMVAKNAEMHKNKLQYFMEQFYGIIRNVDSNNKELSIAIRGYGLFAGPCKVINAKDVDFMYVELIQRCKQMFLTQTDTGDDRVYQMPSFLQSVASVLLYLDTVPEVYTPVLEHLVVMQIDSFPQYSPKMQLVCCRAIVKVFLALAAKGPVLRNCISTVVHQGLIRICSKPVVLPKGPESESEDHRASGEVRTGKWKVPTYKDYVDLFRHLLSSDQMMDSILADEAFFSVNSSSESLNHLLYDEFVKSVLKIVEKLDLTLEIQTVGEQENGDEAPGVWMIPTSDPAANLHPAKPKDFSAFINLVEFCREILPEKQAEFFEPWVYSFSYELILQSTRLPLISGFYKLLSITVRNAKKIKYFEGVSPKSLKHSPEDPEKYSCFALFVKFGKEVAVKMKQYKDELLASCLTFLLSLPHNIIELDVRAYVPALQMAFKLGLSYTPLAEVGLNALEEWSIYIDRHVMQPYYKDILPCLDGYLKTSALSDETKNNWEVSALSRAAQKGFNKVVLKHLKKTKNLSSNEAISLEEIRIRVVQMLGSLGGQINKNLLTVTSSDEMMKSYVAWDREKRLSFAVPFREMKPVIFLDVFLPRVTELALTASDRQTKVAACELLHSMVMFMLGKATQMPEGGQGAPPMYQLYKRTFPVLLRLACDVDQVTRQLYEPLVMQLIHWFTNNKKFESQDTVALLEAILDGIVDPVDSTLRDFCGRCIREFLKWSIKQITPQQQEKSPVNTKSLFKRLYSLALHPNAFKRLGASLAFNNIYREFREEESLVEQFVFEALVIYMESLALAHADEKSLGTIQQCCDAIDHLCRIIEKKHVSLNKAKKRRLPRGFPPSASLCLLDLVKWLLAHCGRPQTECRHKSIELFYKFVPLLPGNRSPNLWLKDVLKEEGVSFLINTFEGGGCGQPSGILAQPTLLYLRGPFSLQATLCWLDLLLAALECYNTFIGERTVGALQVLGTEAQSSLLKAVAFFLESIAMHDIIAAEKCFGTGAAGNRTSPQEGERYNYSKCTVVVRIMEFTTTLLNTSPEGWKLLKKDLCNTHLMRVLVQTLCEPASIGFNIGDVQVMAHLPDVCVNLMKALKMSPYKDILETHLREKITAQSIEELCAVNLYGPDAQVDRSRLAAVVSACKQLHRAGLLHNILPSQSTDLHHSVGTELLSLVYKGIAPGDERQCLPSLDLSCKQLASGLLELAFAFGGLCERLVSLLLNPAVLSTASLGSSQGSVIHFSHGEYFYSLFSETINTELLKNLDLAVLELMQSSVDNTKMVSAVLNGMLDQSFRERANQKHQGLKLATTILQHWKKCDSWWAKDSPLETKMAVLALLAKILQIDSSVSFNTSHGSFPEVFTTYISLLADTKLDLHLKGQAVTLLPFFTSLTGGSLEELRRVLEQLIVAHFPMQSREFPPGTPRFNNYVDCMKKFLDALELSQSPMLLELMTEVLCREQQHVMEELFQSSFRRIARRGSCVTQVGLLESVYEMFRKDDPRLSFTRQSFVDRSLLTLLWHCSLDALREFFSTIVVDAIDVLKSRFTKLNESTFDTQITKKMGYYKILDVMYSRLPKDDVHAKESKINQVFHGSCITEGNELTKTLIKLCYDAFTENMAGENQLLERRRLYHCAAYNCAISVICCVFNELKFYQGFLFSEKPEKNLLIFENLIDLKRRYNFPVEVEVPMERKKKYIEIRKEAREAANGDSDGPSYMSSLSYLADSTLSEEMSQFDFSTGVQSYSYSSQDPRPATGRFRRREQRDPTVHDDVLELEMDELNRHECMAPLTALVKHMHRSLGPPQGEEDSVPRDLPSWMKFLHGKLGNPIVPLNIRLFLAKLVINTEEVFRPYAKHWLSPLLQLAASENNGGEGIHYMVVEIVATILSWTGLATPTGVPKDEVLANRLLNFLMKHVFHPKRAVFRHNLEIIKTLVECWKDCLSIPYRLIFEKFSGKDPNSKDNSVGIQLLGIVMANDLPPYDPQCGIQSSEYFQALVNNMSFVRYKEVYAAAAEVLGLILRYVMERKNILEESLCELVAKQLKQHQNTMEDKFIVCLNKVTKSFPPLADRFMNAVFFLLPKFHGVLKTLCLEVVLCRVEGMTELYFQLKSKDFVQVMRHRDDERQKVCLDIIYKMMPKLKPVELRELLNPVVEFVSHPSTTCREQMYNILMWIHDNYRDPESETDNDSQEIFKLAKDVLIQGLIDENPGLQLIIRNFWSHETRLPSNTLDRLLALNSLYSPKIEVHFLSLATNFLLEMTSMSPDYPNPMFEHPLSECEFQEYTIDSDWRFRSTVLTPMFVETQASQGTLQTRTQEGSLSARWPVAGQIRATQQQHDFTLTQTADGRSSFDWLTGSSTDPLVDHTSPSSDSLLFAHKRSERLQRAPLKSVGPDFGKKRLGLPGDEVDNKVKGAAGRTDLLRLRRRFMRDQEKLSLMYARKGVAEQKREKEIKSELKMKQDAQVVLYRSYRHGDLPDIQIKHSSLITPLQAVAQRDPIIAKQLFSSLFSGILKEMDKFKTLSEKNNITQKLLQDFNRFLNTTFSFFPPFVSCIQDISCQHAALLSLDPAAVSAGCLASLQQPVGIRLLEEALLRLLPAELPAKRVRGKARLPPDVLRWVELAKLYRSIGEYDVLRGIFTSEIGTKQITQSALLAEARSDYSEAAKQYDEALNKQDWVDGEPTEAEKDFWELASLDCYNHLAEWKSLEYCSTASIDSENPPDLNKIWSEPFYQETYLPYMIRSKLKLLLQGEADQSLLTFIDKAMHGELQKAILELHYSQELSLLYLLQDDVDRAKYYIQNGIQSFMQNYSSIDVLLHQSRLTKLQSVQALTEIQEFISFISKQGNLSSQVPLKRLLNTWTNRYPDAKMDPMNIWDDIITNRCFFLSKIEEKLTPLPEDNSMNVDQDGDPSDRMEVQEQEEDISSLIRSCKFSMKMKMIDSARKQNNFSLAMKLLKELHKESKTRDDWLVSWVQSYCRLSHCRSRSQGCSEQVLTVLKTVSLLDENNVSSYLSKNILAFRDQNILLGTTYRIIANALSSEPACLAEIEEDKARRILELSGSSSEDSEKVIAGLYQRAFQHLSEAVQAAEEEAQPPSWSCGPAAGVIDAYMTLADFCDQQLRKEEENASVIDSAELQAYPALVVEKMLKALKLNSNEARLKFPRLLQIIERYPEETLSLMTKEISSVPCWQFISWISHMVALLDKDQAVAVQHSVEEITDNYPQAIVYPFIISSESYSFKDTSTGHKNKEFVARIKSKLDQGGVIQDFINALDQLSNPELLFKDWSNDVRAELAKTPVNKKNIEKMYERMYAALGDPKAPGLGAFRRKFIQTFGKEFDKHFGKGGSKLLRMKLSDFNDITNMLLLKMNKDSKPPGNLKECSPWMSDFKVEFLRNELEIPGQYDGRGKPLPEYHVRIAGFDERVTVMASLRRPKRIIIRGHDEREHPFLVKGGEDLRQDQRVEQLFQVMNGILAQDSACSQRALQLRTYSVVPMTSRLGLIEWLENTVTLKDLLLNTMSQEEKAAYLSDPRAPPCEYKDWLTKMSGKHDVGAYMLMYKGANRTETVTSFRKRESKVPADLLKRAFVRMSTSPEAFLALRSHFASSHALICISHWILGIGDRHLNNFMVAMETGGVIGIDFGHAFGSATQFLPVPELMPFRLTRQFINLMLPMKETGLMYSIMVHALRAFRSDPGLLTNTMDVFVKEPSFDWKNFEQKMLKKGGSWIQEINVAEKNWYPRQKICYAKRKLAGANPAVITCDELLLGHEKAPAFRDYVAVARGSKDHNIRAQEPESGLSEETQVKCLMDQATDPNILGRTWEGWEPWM
Data set [6] deals with 5'-AMP-activated protein kinase catalytic subunit alpha-2 (Homo sapiens) (UniProt P54646). The data set can be described thus: Inhibition of AMPKa2 in human SKCO1 cells at 1 uM after 4 hrs using biotin labeled DLKPENVLLDAHMNAK probe by mass-spectrometric analysis relative to control. The data set is classed as cell-based. In short, it runs like this:
(§2)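 Live SK-CO-1 cells were treated 4 h with compound at 1 μM or DMSO, then lysed. Lysates were labeled with a lysine-reactive ATP/ADP-biotin probe and analysed by mass spectrometry. Percent inhibition is the loss of probe-dependent recovery of the kinase peptide relative to DMSO.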

The target of data set [7] is Bone morphogenetic protein receptor type-1A (Homo sapiens) (UniProt P36894). Briefly: Inhibition of BMPR1A in human SKCO1 cells at 1 uM after 4 hrs using biotin labeled SKNILIK probe by mass-spectrometric analysis relative to control. The data set is classed as cell-based.
Data set [8] addresses Ribosomal protein S6 kinase (Homo sapiens) (UniProt P51812+Q9UBS0+O75676+Q15349+O75582+P23443+Q9UK32+Q15418). Briefly: Inhibition of p70S6K in human SKCO1 cells at 1 uM after 4 hrs using biotin labeled DLKPENIMLNHQGHVK probe by mass-spectrometric analysis relative to control. The data set is classed as cell-based. The gist of the method: as §1
For data set [9], the target named is Serine/threonine-protein kinase SMG1 (Homo sapiens) (UniProt Q96Q15). Briefly: Inhibition of SMG1 in human SKCO1 cells at 1 uM after 4 hrs using biotin labeled DTVTIHSVGGTITILPTKTKPK probe by mass-spectrometric analysis relative to control. The class given is cell-based. The gist of the method: as §1
Data set [10] has as its target T2, Aurora kinase A (Homo sapiens) (UniProt O14965).
T2 sequence (whole entry): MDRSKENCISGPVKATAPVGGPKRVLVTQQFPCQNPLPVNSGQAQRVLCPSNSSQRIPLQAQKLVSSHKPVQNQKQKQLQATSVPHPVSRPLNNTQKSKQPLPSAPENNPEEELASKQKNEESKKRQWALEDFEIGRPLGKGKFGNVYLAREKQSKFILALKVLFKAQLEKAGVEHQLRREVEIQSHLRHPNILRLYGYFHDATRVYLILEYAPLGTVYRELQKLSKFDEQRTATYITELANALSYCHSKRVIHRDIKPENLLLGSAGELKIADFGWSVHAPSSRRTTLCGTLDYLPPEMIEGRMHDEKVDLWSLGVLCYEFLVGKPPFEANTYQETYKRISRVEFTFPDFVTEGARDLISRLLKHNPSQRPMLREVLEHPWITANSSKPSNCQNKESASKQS
Briefly: Inhibition of AurA in human SKCO1 cells at 1 uM after 4 hrs using biotin labeled FILALKVLFK probe by mass-spectrometric analysis relative to control. The data set is classed as cell-based. The gist of the method:
as §2

The target in data set [11] is RAF proto-oncogene serine/threonine-protein kinase (Homo sapiens) (UniProt P04049). The data set can be described thus: Inhibition of RAF1 in human SKCO1 cells at 1 uM after 4 hrs using biotin labeled DMKSNNIFLHEGLTVK probe by mass-spectrometric analysis relative to control. The data set is classed as cell-based. In short, it runs like this: as §1
Data set [12] can be described thus: Increase in secretion of basic-FGF in TNFalpha activated RA patient-derived synovial fibroblasts at 0.6 to 3 uM preincubated for 3 hrs followed by TNFalpha stimulation measured after 18 hrs by sandwich immunoassay. The following applies: human. The gist of the method:
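Primary RA patient synovial fibroblasts (donor RA2159) were seeded at 1000 cells/well, grown about 24 h, then starved overnight and again about 4 h in basal medium with 0.1% BSA. Cells were pre-incubated 3 h with inhibitor (0.6 or 3 μM) or DMSO, then stimulated 18 h with 10 ng/mL TNFα. Paired wells were pooled, in biological duplicate. Pooled supernatants were diluted 1:3 and read on Luminex bead sandwich immunoassays, with mock-medium background and spiked-ligand controls.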

Molecules are shown by their SMILES.

5'-AMP-activated protein kinase catalytic subunit alpha-2 (Homo sapiens), sequence (P54646 whole entry, looked up): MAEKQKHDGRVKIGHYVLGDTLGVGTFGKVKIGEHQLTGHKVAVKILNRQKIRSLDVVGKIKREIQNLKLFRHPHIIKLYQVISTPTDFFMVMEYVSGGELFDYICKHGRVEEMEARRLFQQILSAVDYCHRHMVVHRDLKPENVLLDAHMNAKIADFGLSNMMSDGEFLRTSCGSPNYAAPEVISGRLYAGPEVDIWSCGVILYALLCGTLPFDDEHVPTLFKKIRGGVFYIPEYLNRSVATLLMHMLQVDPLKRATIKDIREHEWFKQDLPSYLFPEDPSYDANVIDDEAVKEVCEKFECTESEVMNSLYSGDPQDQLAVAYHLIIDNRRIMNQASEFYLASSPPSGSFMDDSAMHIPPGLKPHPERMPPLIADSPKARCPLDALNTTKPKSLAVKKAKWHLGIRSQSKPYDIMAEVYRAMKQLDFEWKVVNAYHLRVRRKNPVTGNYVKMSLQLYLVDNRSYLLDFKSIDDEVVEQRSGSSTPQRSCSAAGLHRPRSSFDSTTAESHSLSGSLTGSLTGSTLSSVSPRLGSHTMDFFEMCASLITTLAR

Consider `C=CC(=O)Nc1ccccc1Oc1nc(Nc2cnn(CCOC)c2)ncc1Cl`, for which the inhibition in data set [1] was 61.2%; in [2], -7.4%; in [3] it was 13%; in [4] it was -4.5%; in data set [5], 16.2%; in data set [6], 0.2%. Also, the inhibition came to 19.9% in data set [7]; 14.3% in data set [8]; 16.4% in data set [9]; 52.6% in [10]; 6.3% in data set [11]. Moreover, in data set [12], the Activity result is listed as “Non-Toxic”.
As for `COc1cc(O)c2c(c1)/C=C/C[C@H](O)[C@H](O)C(=O)/C=C\C[C@H](C)OC2=O`, the inhibition in data set [1] was 66%; in [2], 30.6%; in data set [3] it was 65.4%; in [4], -6%; in [5], 21.7%; in [6], 33.6%. Besides, the inhibition in data set [7] was 73.1%; in data set [8], 45.5%; in data set [9], -8.2%; in data set [10], 59.4%; in data set [11] it was 66.4%. Also, the Activity result in data set [12] is “Toxic”.
With `C=CC(=O)Nc1ccccc1Nc1nc(Nc2ccc(N3CCN(C)CC3)cc2)ncc1Cl`, the inhibition is 76.3% in data set [1]; -2.6% in data set [2]; 42.5% in [3]; 38.2% in data set [4]; 0.5% in data set [5]; 76% in [6]. The inhibition in [7] is 28%; in data set [8] it was 16.3%; in data set [9], 0.8%; in [10], 87.2%; in data set [11], 65.6%. The Activity entry in data set [12] was “Toxic”.
